{"source": "ChEMBL document CHEMBL1155217", "about": "“Synthesis and evaluation of 3-(dihydroxyboryl)benzoic acids as D,D-carboxypeptidase R39 inhibitors” (J Med Chem, 2009)", "key": {"[1]": {"molecular_target": "D-alanyl-D-alanine carboxypeptidase (Actinomadura sp. R39, UniProt P39045)", "sequence (P39045 whole entry)": "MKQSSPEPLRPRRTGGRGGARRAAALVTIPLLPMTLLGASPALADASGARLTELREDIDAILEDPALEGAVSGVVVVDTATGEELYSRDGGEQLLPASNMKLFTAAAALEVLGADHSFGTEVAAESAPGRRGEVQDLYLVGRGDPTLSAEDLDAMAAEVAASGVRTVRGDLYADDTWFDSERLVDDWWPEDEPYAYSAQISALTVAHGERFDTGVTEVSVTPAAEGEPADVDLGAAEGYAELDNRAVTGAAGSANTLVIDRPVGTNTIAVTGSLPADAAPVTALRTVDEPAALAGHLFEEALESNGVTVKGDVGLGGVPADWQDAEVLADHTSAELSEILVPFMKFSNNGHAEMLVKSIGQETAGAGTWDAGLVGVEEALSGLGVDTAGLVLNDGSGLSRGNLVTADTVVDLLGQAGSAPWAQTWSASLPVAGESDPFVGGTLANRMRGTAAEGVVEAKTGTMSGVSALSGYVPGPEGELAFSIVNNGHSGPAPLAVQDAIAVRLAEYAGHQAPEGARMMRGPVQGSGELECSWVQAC", "assay": "Inhibition of Actinomadura sp. R39 penicillin-binding protein preincubated for 60 mins before addition of substrate mixture of (R)-[2-(benzoylamino)propionylsulfanyl]acetic acid and 5,5'-dithiobis(2-nitrobenzoic acid)", "in_short": "(§1)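 Purified R39 (3.5 nM) preincubated with compound in 10 mM sodium phosphate pH 7.2, 100 mM NaCl, 100 mM D-alanine, 0.01 mg/mL BSA, 60 min, 25 °C. S2d then added (final 1 mM) with DTNB (final 0.5 mM; 1% v/v DMF). Initial hydrolysis rate read at 412 nm. Spontaneous substrate hydrolysis was measured without enzyme. Triplicates. IC50 from nonlinear regression of RA across a concentration range.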"}, "[2]": {"molecular_target": "T1, Penicillin-binding protein 2x (Streptococcus pneumoniae serotype 4 (strain ATCC BAA-334 / TIGR4)) (UniProt P14677)", "T1 sequence (whole entry)": "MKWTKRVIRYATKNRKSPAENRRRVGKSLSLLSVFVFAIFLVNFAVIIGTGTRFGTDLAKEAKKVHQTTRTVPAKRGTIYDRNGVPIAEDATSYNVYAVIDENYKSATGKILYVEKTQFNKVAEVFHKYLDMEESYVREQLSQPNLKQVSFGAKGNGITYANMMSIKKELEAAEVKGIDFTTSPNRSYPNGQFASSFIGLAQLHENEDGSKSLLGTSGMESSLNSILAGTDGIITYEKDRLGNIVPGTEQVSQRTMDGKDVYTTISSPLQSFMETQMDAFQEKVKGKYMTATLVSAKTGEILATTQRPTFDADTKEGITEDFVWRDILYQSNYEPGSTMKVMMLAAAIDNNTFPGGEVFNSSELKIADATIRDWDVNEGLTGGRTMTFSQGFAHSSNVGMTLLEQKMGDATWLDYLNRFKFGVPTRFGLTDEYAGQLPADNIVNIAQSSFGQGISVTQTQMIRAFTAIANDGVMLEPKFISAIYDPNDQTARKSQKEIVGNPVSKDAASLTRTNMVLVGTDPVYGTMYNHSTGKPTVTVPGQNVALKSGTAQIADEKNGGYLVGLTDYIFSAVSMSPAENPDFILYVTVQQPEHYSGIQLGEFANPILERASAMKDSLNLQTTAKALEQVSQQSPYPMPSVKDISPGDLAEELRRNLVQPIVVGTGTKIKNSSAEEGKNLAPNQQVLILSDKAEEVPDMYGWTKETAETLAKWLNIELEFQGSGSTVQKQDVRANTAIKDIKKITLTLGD", "assay": "Inhibition of penicillin-resistant Streptococcus pneumoniae 5204 PBP2X assessed as residual activity at 100 uM preincubated for 4 hrs before addition of substrate mixture of (R)-[2-(benzoylamino)propionylsulfanyl]acetic acid and 5,5'-dithiobis(2-nitrobenzoic acid)", "in_short": "(§2)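 PBP2x-5204 (0.6 μM) preincubated with compound in 10 mM sodium phosphate pH 7.0, 70 mM D-alanine, 0.01 mg/mL BSA, 4 h, 25 °C. S2d (final 1 mM) and DTNB (final 0.5 mM) then added. Residual activity taken from initial rate at 412 nm against uninhibited enzyme (six replicates per plate). Triplicates. IC50 by nonlinear regression.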"}, "[3]": {"molecular_target": "T2, Penicillin-binding protein 2X (Streptococcus pneumoniae R6) (UniProt P59676)", "T2 sequence (whole entry)": "T1 sequence (whole entry) with T385M", "assay": "Inhibition of penicillin-sensitive Streptococcus pneumoniae R6 PBP2X assessed as residual activity at 500 uM preincubated for 60 mins before addition of substrate mixture of (R)-[2-(benzoylamino)propionylsulfanyl]acetic acid and 5,5'-dithiobis(2-nitrobenzoic acid)", "in_short": "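S. pneumoniae PBP2xR6 (0.09 μM) was preincubated with compound in 10 mM sodium phosphate pH 7.0 with 0.01 mg/mL BSA, for 60 min at 25 °C. S2d (1 mM final) and DTNB (0.5 mM final) were added, and the initial hydrolysis rate was monitored at 412 nm. Uninhibited activity (six replicates per plate) was set as 100%; assays ran in triplicate.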"}, "[4]": {"assay": "Solubility in sodium phosphate buffer saline of pH 7.2 at 1 mM", "format": "physicochemical", "settings": "pH 7.2, 1000 µM"}, "[5]": {"molecular_target": "T1, Penicillin-binding protein 2x (Streptococcus pneumoniae serotype 4 (strain ATCC BAA-334 / TIGR4))", "assay": "Inhibition of penicillin-resistant Streptococcus pneumoniae 5204 PBP2X assessed as residual activity at 500 uM preincubated for 4 hrs before addition of substrate mixture of (R)-[2-(benzoylamino)propionylsulfanyl]acetic acid and 5,5'-dithiobis(2-nitrobenzoic acid)", "in_short": "as §2"}, "[6]": {"molecular_target": "D-alanyl-D-alanine carboxypeptidase (Actinomadura sp. R39) (UniProt P39045)", "sequence (P39045 whole entry)": "as the sequence (P39045 whole entry) above", "assay": "Inhibition of Actinomadura sp. R39 penicillin-binding protein at 0.5 mM preincubated for 60 mins before addition of substrate mixture of (R)-[2-(benzoylamino)propionylsulfanyl]acetic acid and 5,5'-dithiobis(2-nitrobenzoic acid)", "in_short": "(§3)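 Purified Actinomadura R39 D,D-peptidase (3.5 nM) was preincubated with compound for 60 min at 25 °C. S2d (1 mM final) and DTNB (0.5 mM final) were then added, with 1% v/v DMF. Initial rate was read at 412 nm, corrected for enzyme-free hydrolysis, in triplicate.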"}, "Streptococcus pneumoniae": {"test_system": "Streptococcus pneumoniae", "assay": "Inhibition of Streptococcus pneumoniae PBP1B assessed as residual activity at 1 mM after 60 mins by SDS-PAGE"}, "[7]": {"molecular_target": "Penicillin-binding protein 2x (Streptococcus pneumoniae serotype 4 (strain ATCC BAA-334 / TIGR4), UniProt P14677)", "assay": "Inhibition of penicillin-resistant Streptococcus pneumoniae 5204 PBP2X preincubated for 4 hrs before addition of substrate mixture of (R)-[2-(benzoylamino)propionylsulfanyl]acetic acid and 5,5'-dithiobis(2-nitrobenzoic acid)", "in_short": "as §2"}, "[8]": {"molecular_target": "D-alanyl-D-alanine carboxypeptidase (Actinomadura sp. R39) (UniProt P39045)", "assay": "Inhibition of Actinomadura sp. R39 penicillin-binding protein assessed as residual activity at 500 uM preincubated for 60 mins before addition of substrate mixture of (R)-[2-(benzoylamino)propionylsulfanyl]acetic acid and 5,5'-dithiobis(2-nitrobenzoic acid)", "in_short": "as §3"}, "[9]": {"molecular_target": "T2, Penicillin-binding protein 2X (Streptococcus pneumoniae R6)", "assay": "Inhibition of penicillin-sensitive Streptococcus pneumoniae R6 PBP2X assessed as residual activity at 100 uM preincubated for 60 mins before addition of substrate mixture of (R)-[2-(benzoylamino)propionylsulfanyl]acetic acid and 5,5'-dithiobis(2-nitrobenzoic acid)", "in_short": "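PBP2x-R6 (0.09 μM) preincubated with compound in 10 mM sodium phosphate pH 7.0, 0.01 mg/mL BSA, 60 min, 25 °C. S2d (final 1 mM) and DTNB (final 0.5 mM) then added. Residual activity from initial rate at 412 nm, relative to enzyme-only wells. Triplicates. Repeated with 0.01% Triton X-100 when RA <80%.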"}, "[10]": {"assay": "Solubility in sodium phosphate buffer saline of pH 7.2", "format": "physicochemical"}, "[11]": {"molecular_target": "D-alanyl-D-alanine carboxypeptidase (Actinomadura sp. R39) (UniProt P39045)", "assay": "Inhibition of Actinomadura sp. R39 penicillin-binding protein assessed as residual activity at 100 uM preincubated for 60 mins before addition of substrate mixture of (R)-[2-(benzoylamino)propionylsulfanyl]acetic acid and 5,5'-dithiobis(2-nitrobenzoic acid)", "in_short": "as §1"}}, "note": "Residue numbers refer to the chain shown, from its start.", "data": [{"compound": "O=C(Cc1ccccc1)Nc1cc(B(O)O)cc(C(=O)O)c1", "values": [{"measurement": "IC50", "setting": "[1]", "result": 88, "unit": "µM"}]}, {"compound": "OB(O)c1ccc(Oc2ccccc2)cc1", "values": [{"measurement": "Activity", "setting": "[2]", "result": 108, "unit": "%"}]}, {"compound": "OB(O)c1ccccc1", "note": "[PHENYLBORONIC ACID]", "values": [{"measurement": "Activity", "setting": "[3]", "result": 114, "unit": "%"}, {"measurement": "solubility", "setting": "[4]", "result": "Insoluble"}, {"measurement": "Activity", "setting": "[5]", "result": 78, "unit": "%"}, {"measurement": "inhibition", "setting": "[6]", "result": 50, "unit": "%"}]}, {"compound": "COc1ccccc1C(=O)Nc1cc(B(O)O)cc(C(=O)O)c1", "values": [{"measurement": "IC50", "setting": "[1]", "result": 23, "unit": "µM"}, {"measurement": "Activity", "setting": "Streptococcus pneumoniae", "result": 82, "unit": "%"}]}, {"compound": "O=C(O)c1ccc(B(O)O)s1", "values": [{"measurement": "IC50", "setting": "[7]", "result": "> 1000", "unit": "µM"}]}, {"compound": "O=C(O)c1cc(NC(=O)c2ccccc2)cc(B(O)O)c1", "values": [{"measurement": "IC50", "setting": "[1]", "result": 34, "unit": "µM"}, {"measurement": "Activity", "setting": "Streptococcus pneumoniae", "result": 85, "unit": "%"}]}, {"compound": "CN(C)c1cccc2c(S(=O)(=O)Nc3cccc(B(O)O)c3)cccc12", "values": [{"measurement": "Activity", "setting": "[3]", "result": 91, "unit": "%"}]}, {"compound": "O=C(O)c1cccc(B(O)O)c1", "values": [{"measurement": "IC50", "setting": "[1]", "result": 400, "unit": "µM"}]}, {"compound": "CC1(C)OB(c2cccc(C(=O)O)c2)OC1(C)C", "values": [{"measurement": "Activity", "setting": "[3]", "result": 93, "unit": "%"}, {"measurement": "solubility", "setting": "[4]", "result": "Insoluble"}, {"measurement": "Activity", "setting": "[5]", "result": 98, "unit": "%"}, {"measurement": "Activity", "setting": "[8]", "result": 38, "unit": "%"}, {"measurement": "inhibition", "setting": "[6]", "result": "> 50", "unit": "%"}]}, {"compound": "O=C(Cc1cccs1)Nc1cc(B(O)O)cc(C(=O)O)c1", "values": [{"measurement": "IC50", "setting": "[1]", "result": 78, "unit": "µM"}, {"measurement": "Activity", "setting": "Streptococcus pneumoniae", "result": 53, "unit": "%"}]}, {"compound": "O=C(O)c1cc(NC(=O)c2cccs2)cc(B(O)O)c1", "values": [{"measurement": "IC50", "setting": "[1]", "result": 32, "unit": "µM"}, {"measurement": "Activity", "setting": "Streptococcus pneumoniae", "result": 70, "unit": "%"}]}, {"compound": "OB(O)c1ccc(-c2ccc(B(O)O)cc2)cc1", "values": [{"measurement": "Activity", "setting": "[9]", "result": 104, "unit": "%"}, {"measurement": "solubility", "setting": "[10]", "result": "Insoluble"}, {"measurement": "Activity", "setting": "[2]", "result": 95, "unit": "%"}]}, {"compound": "O=C(COc1ccccc1)Nc1cc(B(O)O)cc(C(=O)O)c1", "values": [{"measurement": "IC50", "setting": "[1]", "result": 28, "unit": "µM"}, {"measurement": "Activity", "setting": "Streptococcus pneumoniae", "result": 83, "unit": "%"}]}, {"compound": "OB(O)c1ccc(-c2ccccc2)cc1", "note": "[BIPHENYLBORONIC ACID]", "values": [{"measurement": "Activity", "setting": "[9]", "result": 90, "unit": "%"}, {"measurement": "solubility", "setting": "[10]", "result": "Insoluble"}, {"measurement": "Activity", "setting": "[2]", "result": 120, "unit": "%"}, {"measurement": "Activity", "setting": "[11]", "result": 104, "unit": "%"}]}]}
